Test results as given in ChEMBL document CHEMBL4837210 (Eur J Med Chem, 2021).

Assays:
Assay type in all cases: functional
[1] = test system: Staphylococcus epidermidis; assay: Antibacterial activity against penicillin-resistant Staphylococcus epidermidis assessed as inhibition of bacterial growth measured by broth microdilution method; details: time 24 hrs
Streptococcus pyogenes [2] = assay: Antibacterial activity against erythromycin-susceptible Streptococcus pyogenes clinical isolate 1 assessed as bacterial growth inhibition incubated for 24 hrs by CLSI protocol based broth microdilution method
Staphylococcus aureus [3] = assay: Antibacterial activity against Staphylococcus aureus assessed as inhibition of bacterial growth measured by broth microdilution method; details: time 24 hrs
Outline: (§1)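 Broth microdilution in Mueller Hinton broth. A 0.5 McFarland suspension was diluted tenfold, giving an inoculum of 1.5 × 10⁷ cfu/mL. This was added to 2-fold serial compound dilutions from […]. Plates were incubated aerobically at 37 °C for 24 h. MIC was the lowest concentration with no visible turbidity.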

Streptococcus pyogenes [4] = assay: Antibacterial activity against erythromycin-resistant Streptococcus pyogenes 2 assessed as bacterial growth inhibition incubated for 24 hrs by CLSI protocol based broth microdilution method
Pseudomonas aeruginosa = assay: Antibacterial activity against penicillin-susceptible Pseudomonas aeruginosa ATCC27853 assessed as bacterial growth inhibition incubated for 24 hrs by CLSI protocol based broth microdilution method
Staphylococcus aureus [5] = assay: Antibacterial activity against erythromycin-susceptible Staphylococcus aureus ATCC 25923 assessed as bacterial growth inhibition incubated for 24 hrs by CLSI protocol based broth microdilution method
Bacillus pumilus = assay: Antibacterial activity against penicillin-susceptible Bacillus pumilus CMCC 63202 assessed as bacterial growth inhibition by broth dilution method; details: time 24 hrs; outline: as §1
Escherichia coli = assay: Antibacterial activity against penicillin-susceptible Escherichia coli ATCC 25922 assessed as inhibition of bacterial growth measured by broth microdilution method; details: time 24 hrs; outline: as §1
Bacillus subtilis = assay: Antibacterial activity against penicillin-susceptible Bacillus subtilis ATCC 9372 assessed as bacterial growth inhibition incubated for 24 hrs by CLSI protocol based broth microdilution method
Staphylococcus aureus [6] = assay: Antibacterial activity against methicillin-resistant Staphylococcus aureus ATCC 43300 assessed as inhibition of bacterial growth by broth microdilution method; details: time 24 hrs
Outline: (§2)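 Broth microdilution MIC. A 0.5 McFarland suspension was diluted 10-fold and added at 1.5 × 10⁷ cfu/mL to 2-fold dilutions (0.125–64) in Mueller Hinton broth. Incubated aerobically 24 h at 37 °C. MIC was the lowest concentration with no visible turbidity.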

Staphylococcus aureus [7] = assay: Antibacterial activity against penicillin-resistant Staphylococcus aureus assessed as inhibition of bacterial growth measured by broth microdilution method; details: time 24 hrs; outline: as §2

SMILES | MIC [1] | MIC (Streptococcus pyogenes [2]) | MIC (Staphylococcus aureus [3]) | MIC (Streptococcus pyogenes [4]) | MIC (Pseudomonas aeruginosa) | MIC (Staphylococcus aureus [5]) | MIC (Bacillus pumilus) | MIC (Escherichia coli) | MIC (Bacillus subtilis) | MIC (Staphylococcus aureus [6]) | MIC (Staphylococcus aureus [7])
CCCCCCCCNc1c2ccccc2[n+](C)c2ccccc12.[Cl-] | 16 mg/L | 16 mg/L | 8 mg/L | 16 mg/L | > 64 mg/L | 8 mg/L | 16 mg/L | > 64 mg/L | 16 mg/L | 16 mg/L | 4 mg/L
C[n+]1c2ccccc2c(Nc2ccccc2)c2ccccc21.[Cl-] | > 64 mg/L | > 64 mg/L | > 64 mg/L | > 64 mg/L | > 64 mg/L | > 64 mg/L | > 64 mg/L | > 64 mg/L | > 64 mg/L | > 64 mg/L | 
CCCc1ccc(-c2c3ccccc3[n+](C)c3ccccc23)cc1.[I-] | 8 mg/L | 1 mg/L | 0.25 mg/L | 4 mg/L | > 64 mg/L | 0.25 mg/L | 2 mg/L | > 64 mg/L | 1 mg/L | 4 mg/L | 16 mg/L
COc1ccccc1/C=C/c1c2ccccc2[n+](C)c2ccccc12.[I-] | 8 mg/L | 0.25 mg/L | 1 mg/L | 0.5 mg/L | > 64 mg/L | 0.25 mg/L | 2 mg/L | > 64 mg/L | 1 mg/L | 4 mg/L | 16 mg/L
Cc1ccccc1C#Cc1c2ccccc2[n+](C)c2ccccc12.[I-] | 16 mg/L | 8 mg/L | 2 mg/L | 16 mg/L | > 64 mg/L | 4 mg/L | 8 mg/L | > 64 mg/L | 8 mg/L | 4 mg/L | 8 mg/L
CCc1ccc(-c2c3ccccc3[n+](C)c3ccccc23)cc1.[I-] | 32 mg/L | 2 mg/L | 1 mg/L | 4 mg/L | > 64 mg/L | 0.25 mg/L | 4 mg/L | > 64 mg/L | 2 mg/L | 16 mg/L | 64 mg/L
COc1ccccc1Nc1c2ccccc2[n+](C)c2ccccc12.[Cl-] | > 64 mg/L | > 64 mg/L | > 64 mg/L | > 64 mg/L | > 64 mg/L | > 64 mg/L | > 64 mg/L | > 64 mg/L | > 64 mg/L | > 64 mg/L | 
CCCCc1ccc(C#Cc2c3ccccc3[n+](C)c3ccccc23)cc1.[I-] | 8 mg/L | 8 mg/L | 4 mg/L | 8 mg/L | > 64 mg/L | 4 mg/L | 2 mg/L | > 64 mg/L | 4 mg/L | 4 mg/L | 8 mg/L
C[n+]1c2ccccc2c(Nc2ccc(F)cc2F)c2ccccc21.[Cl-] | > 64 mg/L | > 64 mg/L | > 64 mg/L | > 64 mg/L | > 64 mg/L | > 64 mg/L | > 64 mg/L | > 64 mg/L | > 64 mg/L | > 64 mg/L | 
COc1cccc(-c2c3ccccc3[n+](C)c3ccccc23)c1.[I-] | > 64 mg/L | 8 mg/L | 8 mg/L | 32 mg/L | > 64 mg/L | 4 mg/L | 32 mg/L | > 64 mg/L | 16 mg/L | > 64 mg/L | > 64 mg/L
CCCCCCNc1c2ccccc2[n+](C)c2ccccc12.[Cl-] | 64 mg/L | 32 mg/L | 64 mg/L | 32 mg/L | > 64 mg/L | 64 mg/L | 64 mg/L | > 64 mg/L | 64 mg/L | 64 mg/L | 64 mg/L
CCc1ccccc1Nc1c2ccccc2[n+](C)c2ccccc12.[Cl-] | > 64 mg/L | > 64 mg/L | > 64 mg/L | > 64 mg/L | > 64 mg/L | > 64 mg/L | > 64 mg/L | > 64 mg/L | > 64 mg/L | > 64 mg/L | 
CCc1ccc(/C=C/c2c3ccccc3[n+](C)c3ccccc23)cc1.[I-] | 4 mg/L | 0.5 mg/L | 1 mg/L | 1 mg/L | > 64 mg/L | 0.5 mg/L | 1 mg/L | 64 mg/L | 1 mg/L | 2 mg/L | 8 mg/L
CCCNc1c2ccccc2[n+](C)c2ccccc12.[Cl-] | 64 mg/L | 32 mg/L | > 64 mg/L | 64 mg/L | > 64 mg/L | > 64 mg/L | > 64 mg/L | > 64 mg/L | > 64 mg/L | > 64 mg/L | 
C[n+]1c2ccccc2c(Nc2nccs2)c2ccccc21.[Cl-] | > 64 mg/L | > 64 mg/L | > 64 mg/L | > 64 mg/L | > 64 mg/L | > 64 mg/L | > 64 mg/L | > 64 mg/L | > 64 mg/L | > 64 mg/L | 
C[n+]1c2ccccc2c(NC2CC2)c2ccccc21.[Cl-] | > 64 mg/L | > 64 mg/L | > 64 mg/L | 64 mg/L | > 64 mg/L | > 64 mg/L | > 64 mg/L | > 64 mg/L | > 64 mg/L | > 64 mg/L | 
CCNc1c2ccccc2[n+](C)c2ccccc12.[Cl-] | > 64 mg/L | 64 mg/L | > 64 mg/L | 64 mg/L | > 64 mg/L | > 64 mg/L | > 64 mg/L | > 64 mg/L | 64 mg/L | > 64 mg/L | 
C[n+]1c2ccccc2c(-c2ccc(C=O)cc2)c2ccccc21.[I-] | > 64 mg/L | 64 mg/L | > 64 mg/L | > 64 mg/L | > 64 mg/L | 64 mg/L | > 64 mg/L | > 64 mg/L | > 64 mg/L | > 64 mg/L | 
CC(C)Nc1c2ccccc2[n+](C)c2ccccc12.[Cl-] | > 64 mg/L | > 64 mg/L | > 64 mg/L | > 64 mg/L | > 64 mg/L | > 64 mg/L | > 64 mg/L | > 64 mg/L | > 64 mg/L | > 64 mg/L | 
C[n+]1c2ccccc2c(Nc2ccccn2)c2ccccc21.[Cl-] | > 64 mg/L | > 64 mg/L | > 64 mg/L | > 64 mg/L | > 64 mg/L | > 64 mg/L | > 64 mg/L | > 64 mg/L | 64 mg/L | > 64 mg/L | 
C[n+]1c2ccccc2c(Nc2ccccc2C(F)(F)F)c2ccccc21.[Cl-] | > 64 mg/L | > 64 mg/L | > 64 mg/L | > 64 mg/L | > 64 mg/L | > 64 mg/L | > 64 mg/L | > 64 mg/L | > 64 mg/L | > 64 mg/L | 
C[n+]1c2ccccc2c(NC2CCCCC2)c2ccccc21.[Cl-] | > 64 mg/L | > 64 mg/L | > 64 mg/L | 64 mg/L | > 64 mg/L | > 64 mg/L | > 64 mg/L | > 64 mg/L | 32 mg/L | > 64 mg/L | 
Cc1ccc(Nc2c3ccccc3[n+](C)c3ccccc23)c(C)c1.[Cl-] | > 64 mg/L | > 64 mg/L | > 64 mg/L | > 64 mg/L | > 64 mg/L | > 64 mg/L | > 64 mg/L | > 64 mg/L | > 64 mg/L | > 64 mg/L | 
C[n+]1c2ccccc2c(Nc2ncccn2)c2ccccc21.[Cl-] | > 64 mg/L | > 64 mg/L | > 64 mg/L | > 64 mg/L | > 64 mg/L | > 64 mg/L | > 64 mg/L | > 64 mg/L | > 64 mg/L | > 64 mg/L | 
O=C(O)c1cn(C2CC2)c2cc(N3CCNCC3)c(F)cc2c1=O [CIPROFLOXACIN] | > 64 mg/L |  |  |  |  |  |  |  |  |  | > 64 mg/L
COc1ccc(Nc2c3ccccc3[n+](C)c3ccccc23)c(OC)c1.[Cl-] | > 64 mg/L | > 64 mg/L | > 64 mg/L | > 64 mg/L | > 64 mg/L | > 64 mg/L | > 64 mg/L | > 64 mg/L | > 64 mg/L | > 64 mg/L | 
C[n+]1c2ccccc2c(Nc2ccccc2-c2ccccc2)c2ccccc21.[Cl-] | > 64 mg/L | > 64 mg/L | > 64 mg/L | > 64 mg/L | > 64 mg/L | > 64 mg/L | > 64 mg/L | > 64 mg/L | > 64 mg/L | > 64 mg/L | 
C[n+]1c2ccccc2c(Nc2ccc(Cl)cc2Cl)c2ccccc21.[Cl-] | > 64 mg/L | > 64 mg/L | > 64 mg/L | > 64 mg/L | > 64 mg/L | > 64 mg/L | > 64 mg/L | > 64 mg/L | > 64 mg/L | > 64 mg/L | 
